Calb FLC: C. albicans growth modulation with fluconazole; C. albicans CaCi-2 (fluconazole-resistant clinical isolate) + fluconazole, Alamar Blue growth, 48 h; growth inhibition, % (concentration not given with the values); 300,000 compounds, 0.57% hits;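 active = growth inhibition above about 58% in most replicates, limit read from the data, passing the limit was not always enough; inconclusive = exactly half the replicates above a set limit; inactive = most replicates below a set limit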;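 also: all wells also contain fluconazole at 8 µg/ml as a sub-toxic cotreatment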
PolyA inhibitor: blocks polyadenylation in yeast reporter cells; S. cerevisiae SKY197-pL101 polyadenylation reporter, beta-gal luminescence; efflux-impaired pdr1/pdr3 knockout yeast; score 100 = 6 SD above DMSO; activity score, % at 12 µM; 300,000 compounds, 0.02% hits;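 active = lowest replicate activity score at least 50, where 100 means six control SD above control mean; inconclusive = lowest score under 50 but half or more replicates reach 50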;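 also: yeast exposed to compound for 9 h at 30 °C; higher score means more reporter readthrough which indicates perturbed polyadenylation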
Beta apoptosis: beta cell apoptosis inhibition | AID 435005 | 300,000 compounds, 0.8% hits | protection from apoptosis, % (no concentration beside the values) | INS-1E cytokine-induced death, ATP luminescence, 48 h; percent of positive-control rescue, neutral wells zero;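 active = Every replicate reaches about 75%, or at least half do and their mean reaches it too, limit read from the data; inconclusive = At least half of replicates reach the limit but their mean does not; inactive = Under half of replicates reach the limit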;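 also: higher means more ATP so stronger rescue from cytokine killing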
CSC inhib: cancer stem cell inhibition; cancer stem cell-like cells viability, luminescence; inhibition, % at 7.5 µM; 300,000 compounds, 1.1% hits; in the data active = inhibition above about 75%; inconclusive = no clear call, values can overlap the other calls; tested in HMLE shEcad cells
HIF act: HIF pathway transcriptional activation; U2OS HRE-luciferase reporter, luminescence; normalized: DMSO 0%, desferrioxamine 100%; activation, % at 7.5 µM (by protocol); 300,000 compounds, 0.32% hits; AID 1910;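 active = mean activation of at least 10% of the iron chelator positive control signal, with at least half of replicates also reaching 10%; inconclusive = mean and replicate majority disagree about reaching 10%; inactive = mean and most replicates under 10%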
T cruzi repl: T. cruzi replication inhibition; T. cruzi beta-gal in NIH3T3, luminescence, 90 h; inhibition, % (test concentration not listed); 300,000 compounds, 1.4% hits;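 active = mean inhibition across valid replicates above about 55%, limit read from the data; inconclusive = mean below that limit but half or more replicates reach it; inactive = mean below it, under half of replicates reach it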;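 also: signal also drops with host cell toxicity which is not excluded here; higher percent means less beta-gal luminescence so fewer parasites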
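assay system = mouse NIH/3T3 fibroblasts infected with β-gal-expressing T. cruzi Tulahuen C4 | input = 5,000 NIH/3T3 host cells per well | buffer or medium = DMEM plus 2% FBS | timing = 3 h host attachment, then at least 90 h co-culture | measured by = GalScreen luminescence, 60 min | evaluation = luminescence reflecting intracellular parasite burden, expressed as percent inhibition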
Numbers stand for hits; - = inactive; ? = inconclusive; . = no result given; ! = repeats disagree. Shown are actives, neighbours in structure and some others; about 3.1% of the full set was active somewhere.

SMILES	Calb FLC	PolyA inhibitor	Beta apoptosis	CSC inhib	HIF act	T cruzi repl
Cc1csc(N/N=C/c2ccc([N+](=O)[O-])cc2)n1	-	?	-	-	-	-
CCOc1ccc(-c2nnc(NC(=O)c3ccc(OCC(C)C)c(OC)c3)o2)cc1	?	-	-	103.1	-	-
CCCC(=O)c1ccc(N2CCN(C(=O)c3ccc(Br)cc3)CC2)c(F)c1	-	-	-	-	-	-
Cn1c(-c2ccccc2)c[n+]2c1-c1ccccc1C2	-	-	-	-	-	-
COC(=O)CS(=O)(=O)c1nnc([C@H](Cc2ccccc2)NC(=O)OC(C)(C)C)o1	-	-	-	91	-	-
CS(=O)(=O)c1ccc2nc(NC(=O)C3CC3)sc2c1	-	-	.	-	15	-
Cc1ccc(Nc2nc(N)c([N+](=O)[O-])c(NCCO)n2)cc1C	-	-	.	.	-	-
CCSc1ncc(/C=N/Nc2ccccc2)n1C	-	-	-	-	-	-
COc1ccc(C(=O)C2CCCN(Cc3ccc4nonc4c3)C2)cc1F (stereo unspecified)	-	-	-	-	-	-
CCOc1ccc(-c2n[nH]c(C)c2Oc2ccccc2OC)c(O)c1	-	-	-	-	-	-
O=C(c1ccc2c3c(cccc13)CC2)C1CCCN(Cc2cccnc2)C1 (stereo unspecified)	-	-	-	.	-	62
COc1cc2sc(-c3ccccc3OC)c(-c3ccc(OCCN4CCCCC4)cc3)c2cc1OC	.	.	124.5	103.7	.	.
CCCCCCSc1ccc([C@H]2N[C@@](Cc3ccccc3)(C(=O)OC)[C@H]3C(=O)N(C)C(=O)[C@@H]23)cc1	-	-	99.1	-	-	-
Cc1nn(-c2ccccc2)c(C)c1C(=O)OC/C(O)=C(\C#N)c1nc2ccccc2[nH]1	81.7	-	-	-	-	-
CCC(C)(C)n1nnnc1CN(Cc1cccs1)Cc1cc2cc(OC)ccc2[nH]c1=O	-	-	-	-	.	-
Nc1[nH]n2c(=O)cc(-c3ccccc3)nc2c1N=Nc1ccccc1	-	-	-	91.7	-	-
Cc1c([N+](=O)[O-])nnn1-c1cc(Cl)cc(Cl)c1	-	-	-	-	-	63
O=[N+]([O-])c1ccc(Cl)c(/C=N/n2c(COc3ccccc3)n[nH]c2=S)c1	?	-	-	-	-	-
CCOC(=O)Cc1csc(N/N=C/c2cccc([N+](=O)[O-])c2)n1	-	-	-	-	-	-
Cc1oc(-c2ccc(Cl)cc2)nc1CN1CCCC(C(=O)NC2CC2)C1 (stereo unspecified)	-	-	-	-	-	-
CN(C)CC/C=C1\c2ccc(F)cc2Sc2cc(F)c(Cl)cc21	-	-	.	83	-	-
CC(C)NC(=O)c1cc(-c2cccs2)nc2ccccc12	-	-	-	-	-	-
CCN(CC)S(=O)(=O)c1ccc2c(c1)N(CC(=O)Nc1cccnc1Cl)C(=O)CO2	-	-	-	-	-	-
Cc1conc1NC(c1cccs1)c1ccc2cccnc2c1O (stereo unspecified)	87	-	106	101	-	-
COc1ccc([N+](=O)[O-])cc1N(CC(O)CN1C(=O)NC(C)(C)C1=O)S(=O)(=O)c1ccccc1 (stereo unspecified)	-	-	-	-	-	-
SMILES	Calb FLC	PolyA inhibitor	Beta apoptosis	CSC inhib	HIF act	T cruzi repl
Cc1cccn2c(Nc3ccccc3)c(-c3ccccn3)nc12	-	-	78.2	-	-	-
Cc1cc(C(=O)CCl)c(C)n1CCc1ccc(F)cc1	-	-	-	-	-	72.6
O=C(COC(=O)Cc1ccc(Cl)cc1)Nc1c(F)cccc1F	-	-	-	.	-	-
CCN(C(=O)C1CSC2(C)CCC(=O)N12)c1nc2c(C)cccc2s1 (stereo unspecified)	-	-	-	-	-	-
CC(C)(C)NC(=S)N/N=C/c1c(Cl)cccc1Cl	-	-	-	-	-	-
COc1ccc(-c2ccc(=O)n(CC(=O)Nc3cccc(O)c3)n2)cc1OC	110.5	.	-	-	-	-
O=C(N1CCOCC1)N1CCN(CC(O)COc2ccc3ccccc3c2)CC1 (stereo unspecified)	-	-	-	-	-	-
